The list is not random: actives were taken first. Their share in the collection is about 2.1%.
Arbovirus anti: arbovirus infection inhibition; AID 1251; 0.37% of 200,000 active; inhibition, % at 10 µM; arbovirus infection cell-based antiviral screen; in the data active means inhibition above about 30%
Ins promoter up: MIN6 insulin promoter up-regulation. MIN6 insulin promoter-GFP reporter, high-content imaging; active compounds read high. z-score at 5 µM. 0.3% of 190,000 active;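 active means z-score above 3 at 5 µM with at least 500 cells counted in the well; inconclusive means wells under 500 cells, flagged as cytotoxic or low count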
INS promoter inh: TRM-6 insulin promoter activity inhibition; TRM-6 cells, insulin promoter-eGFP reporter, imaging; reporter expression induced with tamoxifen; inhibition, % at 2 µM; 0.9% of 130,000 active; AID 1273;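 active means inhibition above the mean plus 3 SD, with well images judged a real hit on visual review, cut at about 60% in these data, passing the limit was not always enough; inconclusive means inhibition over the cutoff but images rejected on review; inactive means inhibition not above the cutoff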
RBBP9 inhibitor: human RBBP9 hydrolase inhibition; O75884; recombinant RBBP9, FP-Rh probe fluorescence polarization; inhibition, % at 7.94 µM; 0.2% of 220,000 active;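 active means inhibition above the campaign mean of all tested compounds plus 3 SD, cut at about 14% in these data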;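 further: plate controls were DMSO wells with RBBP9 for no effect and wells lacking RBBP9 protein for full effect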
Target sequence (O75884 whole entry, looked up): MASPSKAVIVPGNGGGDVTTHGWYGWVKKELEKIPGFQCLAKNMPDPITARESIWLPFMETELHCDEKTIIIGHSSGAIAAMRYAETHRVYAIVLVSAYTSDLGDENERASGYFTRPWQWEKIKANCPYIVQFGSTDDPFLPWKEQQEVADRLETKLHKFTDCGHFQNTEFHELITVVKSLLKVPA
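Controls: DMSO-treated enzyme wells and wells lacking RBBP9 | Material: RBBP9 protein | Technique: Fluorescence polarization | Replication: Single well per compound, no replicates | Buffer or medium: Tris-NaCl-Pluronic buffer, pH 8.0 | Timing: 30 min compound preincubation, 45 min probe labeling, 25 °C | Read-out basis: Percent inhibition from mP, scaled between DMSO and no-protein wells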
PKD1 inh: blocks activity of human protein kinase D1. 0.056% of 200,000 active. PKD1 kinase fluorescence polarization assay. inhibition, % (no concentration beside the values). AID 797; in the data active means inhibition above about 50%
Autophagy HCS: modulators of autophagy; calls only at 10 µM (by protocol); MEF GFP-LC3 puncta imaging; test concentration mostly 10 µM; 0.98% of 190,000 active;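 active means percentage of spot-positive cells more than 3 SD above its plate mean, without a fluorescence outlier flag or 80% toxicity; inconclusive means no clear call, values can overlap the other calls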;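 further: spot-positive cell cutoff set from DMSO-treated cells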
An asterisk follows results filed as active; i = inactive; ? = inconclusive; · = no result shown; + = active, no number.

SMILES	Arbovirus anti	Ins promoter up	INS promoter inh	RBBP9 inhibitor	PKD1 inh	Autophagy HCS
CCNc1nc(C)c2cc(Br)c(=O)n(CC)c2n1	-8	0.23	·	3	-10	i
CCS(=O)(=O)N1Cc2ccccc2CC1C(=O)OCC(=O)N(C(C)C)C(C)C (stereo not given)	3	-0.14	·	0	-9	i
COCCCn1c(SCC(=O)Nc2ccc(C(C)=O)cc2)nc2ccccc2c1=O	4	0.45	-6	-5	-13	i
CCOc1ccc2nc(NC(=O)CN3CCC(n4nnc5cc(C(F)(F)F)ccc54)CC3)sc2c1	-5	-1.9	77*	1	-12	i
Nc1cccc(/C=C/c2ccncc2)c1	·	0.04	·	-3	·	·
Cc1ccc(CNC(=O)CNC(=S)N(Cc2ccccc2)Cc2ccccc2F)cc1	-26	-0.62	·	-12	2	+
O=S(=O)(c1ccc(F)cc1)N1CCC(O)(c2ccc3c(c2)OCO3)CC1	2	0.41	0	-4	-5	i
CCOC(=O)N1CCN(/C=C(\C#N)c2nc3ccccc3s2)CC1	5	·	-7	3	-1	+
Cn1ncc(N=Cc2c(O)ccc3ccccc23)c1C(=O)Nc1cccc(Cl)c1	6	2.3	·	-1	3	+
Nc1[nH]ncc1-c1ccc(Cl)cc1	-12	0.02	-22	-11	3	+
O=C(CSCc1ccc(Cl)cc1)Nc1cccc(C(=O)Nc2ccccc2C(=O)O)c1	36*	·	?	-15	5	i
C=C(C)Cn1c(=O)c(NC(=O)c2ccccc2)c2n(c1=S)CCC2	6	-0.54	-4	-4	1	i
O=[N+]([O-])c1ccc(N/N=C/c2cn(Cc3ccc(F)cc3)c3ccccc23)nc1	-23	·	·	-3	1	+
CCOC(=O)/C(=C\c1cccnc1)C(=O)c1cc(C(C)=O)c(Nc2ccccc2)s1	-36	-1.3	-13	-8	-4	+
COc1cccc(Nc2ccccc2C(=O)O)c1	12	0.08	·	-6	-3	i
Cc1cc(N2CCN(C)CC2)nc2ccc(NC(=S)NCCN3CCc4ccccc4C3)cc12	-9	-4.3	·	1	3	+
C/C(=N\NC(=O)c1cccc(N/N=C(\C)c2ccco2)c1)c1ccco1	-4	-0.46	82*	2	4	i
O=[N+]([O-])c1cc(Cl)cc(C2=NCCN2)c1	-11	0.61	79*	-9	3	i
Cc1ccc(N2CCN(CC(O)COc3cccc4ccccc34)CC2)cc1 (stereo not given)	·	-0.05	·	-2	·	·
Cc1cc(C)n(CCN(C)Cc2nc(Cc3ccccc3F)no2)n1	0	0.62	7	4	-2	i
Cc1ccc2nc3sc(C(=O)N4CCCc5ccccc54)c(N)c3cc2c1	-32	2.3	·	-6	-3	i
COc1cc(-c2nn3c(-c4ccccc4)nnc3s2)cc(OC)c1OC	-12	-3.9	·	-4	-6	+
O=C(NC(=S)Nc1ccc(Cl)cn1)c1cccs1	0	0.78	10	-3	-2	i
COc1ccc(OC)c(-c2cc(C(=O)NCc3cccs3)no2)c1	0	·	7	-3	-3	i
O=C1CS/C(=N\c2ccccn2)N1C1CCCCC1	12	1.1	-43	-3	-8	i
SMILES	Arbovirus anti	Ins promoter up	INS promoter inh	RBBP9 inhibitor	PKD1 inh	Autophagy HCS
c1ccc2c(CNCCN3CCOCC3)cccc2c1	-5	-0.46	-3	-4	-5	+
CCOC(=O)c1c2ccc(OCC(=O)N/N=C/c3ccc(C)cc3)cc2n2ccccc12	-1	0.5	·	-9	7	+
CCc1nnc(NC(=O)CSc2nc3cc4c(cc3cc2CC)OCCO4)s1	-15	-0.16	-11	2	-8	+
N/C(=N\OC(=O)C1CCCCC1)c1cccc([N+](=O)[O-])c1	9	3*	23	0	-12	i
COc1ccc(/C=N/NC(=O)c2cccnc2)cc1Cn1nc([N+](=O)[O-])c(Br)c1C	-14	0.63	27	-5	-3	+
Cc1cc(Nc2nn(C)c(N)c2C#N)ccc1F	0	6*	·	2	-1	i
CCOC(=O)CNC(=O)c1cc(-c2ccccn2)nc2c(C)c(Cl)ccc12	3	0.1	·	-4	9	i
Cc1ccc2nc(C)cc(Nc3ccc([N+](=O)[O-])cc3)c2c1	-32	-1.4	·	-20	-7	+
